# In article PMC6263940 (Nature chemical biology, 2018):
# Positions count from the first letter of the chain named.
# Legend:
# [1] = tested on: serine hydrolases in THP-1 cells; assay: ABPP-SILAC; assay type: cell-based, human; settings: 1 μM, 4 h, THP-1 cells
# [2] = molecular target: T1, serine hydrolases in THP-1 cells (Homo sapiens, UniProt P08910); assay: ABPP-SILAC; assay type: cell-based
# T1 sequence (P08910 1-425): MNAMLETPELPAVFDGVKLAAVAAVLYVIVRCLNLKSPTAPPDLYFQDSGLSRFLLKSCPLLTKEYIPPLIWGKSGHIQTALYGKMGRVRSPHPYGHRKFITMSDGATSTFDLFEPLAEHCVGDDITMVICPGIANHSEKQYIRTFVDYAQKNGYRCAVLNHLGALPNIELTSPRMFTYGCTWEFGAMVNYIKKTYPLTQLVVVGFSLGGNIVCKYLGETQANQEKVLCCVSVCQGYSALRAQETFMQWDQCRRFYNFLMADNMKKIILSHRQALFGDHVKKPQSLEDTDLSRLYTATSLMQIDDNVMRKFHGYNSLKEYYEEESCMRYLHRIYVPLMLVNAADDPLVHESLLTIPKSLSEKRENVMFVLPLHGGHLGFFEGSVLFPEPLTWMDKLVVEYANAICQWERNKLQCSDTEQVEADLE
# C57BL/6 mice = assay: Targeted LC-MS of brain lipid content of treated mice; assay type: in vivo, mouse
# How it was run: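 Mice received test compound or vehicle i.p. (single doses, 24 h; or 30 mg/kg time course), orally (24 h), or 30 mg/kg daily p.o. for four weeks (8-month-old mice). Brains harvested after isoflurane and cervical dislocation; lipids measured by targeted LC-MS. ABHD12(+/+) and (−/−) brains serve as reference; chronic data given as mean ± SEM.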
# ABHD2 = molecular target: T2, ABHD2 (Mus musculus, UniProt Q9QXM0); assay: Quantitative MS-ABPP of brain membrane proteome from treated mice: ABHD2; assay type: in vivo; settings: 30 mg/kg, i.p., 4 h
# T2 sequence (Q9QXM0 1-425): T1 sequence (P08910 1-425) with K194R, L198Q, L412S, V420M, D423E
# How it was run: (§1)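 Mice dosed i.p. with test compound (30 mg/kg) or vehicle and killed after 4 h (isoflurane, then cervical dislocation). Brain membrane serine hydrolase activities quantified by MS-based ABPP. Each protein's value is the mean of median peptide ratios (treated vs vehicle) ± SEM, from n = 4 or 3 independent samples per compound.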
# ABHD12 [3] = molecular target: T3, ABHD12 (Mus musculus, UniProt Q99LR1); assay: Lyso-PS hydrolysis assay with membrane lysates of ABHD12-transfected cells; assay type: biochemical
# T3 sequence (Q99LR1 1-398): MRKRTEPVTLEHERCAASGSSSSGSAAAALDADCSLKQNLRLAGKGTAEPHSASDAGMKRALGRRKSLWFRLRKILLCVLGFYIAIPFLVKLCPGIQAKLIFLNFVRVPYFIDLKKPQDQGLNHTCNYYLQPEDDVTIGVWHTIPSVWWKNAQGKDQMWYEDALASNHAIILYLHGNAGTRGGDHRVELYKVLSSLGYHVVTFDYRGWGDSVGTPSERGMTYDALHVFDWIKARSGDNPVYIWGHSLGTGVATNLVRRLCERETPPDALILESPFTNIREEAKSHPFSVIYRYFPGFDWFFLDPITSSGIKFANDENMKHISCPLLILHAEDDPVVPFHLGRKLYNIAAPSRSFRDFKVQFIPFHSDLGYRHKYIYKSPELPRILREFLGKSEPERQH
# How it was run: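 Membrane lysate of ABHD12-transfected cells in DPBS incubated with 17:1 lyso-PS (100 μM final) for 20 min at 37 °C. Quenched in 2:1 CHCl₃/MeOH with 15:0 FFA internal standard. Activity is the LC-MS 17:1 FFA/15:0 FFA peak-area ratio minus mock-transfected membrane activity. IC50 fitted as log(inhibitor) vs normalized response.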
# [4] = molecular target: T4, mouse brain serine hydrolases (Mus musculus, UniProt Q9QXM0); assay type: biochemical; settings: MS-ABPP, mouse brain membrane proteome, 1 μM
# T4 sequence (Q9QXM0 1-425): T1 sequence (P08910 1-425) with K194R, L198Q, L412S, V420M, D423E
# [5] = tested on: mouse brain serine hydrolases; assay type: biochemical; settings: gel-based ABPP 0.1 or 2 μM; MS-based ABPP 1 μM
# serine hydrolases = assay: ABPP of brain serine hydrolase activities from treated mice; assay type: in vivo, mouse; settings: gel- and MS-based ABPP, more than 65 other serine hydrolases quantified
# How it was run: as §1
# LCMV clone 13 = settings: mouse, in vivo
# ABHD12 [6] = molecular target: T5, ABHD12 (Homo sapiens, UniProt Q8N2K0); assay: ABPP-SILAC; assay type: cell-based; settings: 1 μM, 4 h, THP-1 cells
# T5 sequence (Q8N2K0 1-398): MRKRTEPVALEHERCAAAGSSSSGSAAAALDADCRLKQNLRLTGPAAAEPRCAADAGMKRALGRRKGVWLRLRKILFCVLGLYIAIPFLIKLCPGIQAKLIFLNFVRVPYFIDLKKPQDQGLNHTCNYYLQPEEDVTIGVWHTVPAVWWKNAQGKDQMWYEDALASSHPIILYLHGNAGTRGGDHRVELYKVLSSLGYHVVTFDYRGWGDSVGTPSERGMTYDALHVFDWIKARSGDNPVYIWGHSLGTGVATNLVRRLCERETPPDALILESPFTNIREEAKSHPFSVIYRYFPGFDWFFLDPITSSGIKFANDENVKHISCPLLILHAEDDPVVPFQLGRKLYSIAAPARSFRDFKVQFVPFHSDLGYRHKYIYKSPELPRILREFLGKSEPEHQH
# How it was run: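 Heavy- or light-labelled THP-1 cells (30 million) differentiated with PMA (150 ng/mL final) for 24 h, washed, then kept a further 24 h in fresh SILAC medium. Light cells treated with test compound and heavy cells with DMSO, 4 h at 37 °C. Sonicated whole-cell proteomes (2 mg/mL) labelled separately with FP-biotin 1 μM, 30 min, room temperature, then combined for quantitative MS.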
structure (smiles),measurement,setting,value
"FC(F)(F)Oc1ccc(Oc2ccnc(N3CCC(NC(=S)Nc4cccnc4)CC3)c2Cl)c(Cl)c1 [DO264, N-3-pyridyl-N’-(1-[3-chloro-4-{2-chloro-4-(trifluoromethoxy)phenoxy}pyridine-2-yl]piperidin-4-yl)thiourea]",effect on activity of other serine hydrolases,[1],without affecting the activity of other serine hydrolases
same,inhibition of human ABHD2 in situ,[2],did not inhibit
same,time post-dosing at which brain lyso-PS changes were maximal,"C57BL/6 mice; 30 mg/kg, i.p., detectable by 4 h",24 h
same,brain 20:4 lyso-PI,"C57BL/6 mice; 30 mg/kg, p.o., 24 h",increase
same,brain lyso-PS and 20:4 PS after chronic treatment,"C57BL/6 mice; 8-month-old mice, 30 mg/kg daily, p.o., four weeks",Substantial elevations
same,brain lyso-PS species and select 20:4 PS species,"C57BL/6 mice; DO264 1-60 mg/kg, (S)-DO271 60 mg/kg, i.p., 24 h",dose-dependently increased
same,brain 2-AG,C57BL/6 mice; brain tissue of treated mice,did not show changes
same,dose at which maximal lyso-PS and 20:4 PS elevations were observed,"C57BL/6 mice; i.p., 24 h",30 mg/kg
same,reduction in ABHD2 activity in treated mice,ABHD2,40-50%
same,time dependence of ABHD12 inhibition,"ABHD12 [3]; 30-45 min or no preincubation, ABHD12-transfected HEK293T lysate 0.2 mg/mL",did not show time-dependent inhibition
same,ABHD12 activity after dilution of inhibitor-treated lysates,"ABHD12 [3]; ABHD12-transfected HEK293T lysates, preincubated 20 min, diluted five-fold",recovery of ABHD12 activity
same,inhibition of mouse ABHD2 in vitro,[4],did not inhibit
same,selectivity for ABHD12 over other mouse brain serine hydrolases,[5],excellent selectivity
same,selectivity for ABHD12 in vivo,serine hydrolases,excellent selectivity
same,"pathological response to Cl13 infection, in comparison to (S)-DO271",LCMV clone 13,heightened pathology
same,pro-inflammatory chemokines in BALF compared to control group,LCMV clone 13,increases
same,total protein in bronchoalveolar lavage fluid (BALF) compared to control group,LCMV clone 13,increases
same,fraction of treated ABHD12(−/−) mice that died prior to sacrifice at day 10,"LCMV clone 13; ip, 30 mg/kg",30-40%
same,ABHD12 activity blocked,ABHD12 [6],> 95%
